Data on 4 compounds can be found in ChEMBL document CHEMBL2157904, “Identification of a novel Smoothened antagonist that potently suppresses Hedgehog signaling” (Bioorg Med Chem, 2012).

In one test the test system is U2OS. The test can be described thus: Antagonist activity at chimeric Smo 633 mutant expressed in U2OS cells coexpressing beta arrestin2-GFP assessed as inhibition of intracellular beta arrestin2-GFP aggregate formation at 5 uM after 6 hrs by confocal microscopy. Format: functional, cell-based. Conditions: Homo sapiens. In short, it runs like this:
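Cells exposed to compound at 5 µM for 6 hours. Confocal imaging scored loss of intracellular βarr2-GFP vesicular aggregates.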

A short description of test [1]: Antiproliferative activity against Shh-stimulated C57BL/6 mouse granule cell precursor after 48 hrs by [3H]thymidine incorporation assay. Format: functional. The method in brief: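 Primary cerebellar granule cell precursors taken from 7-day postnatal C57BL/6 mice. Treated 48 h with Shh plus compound at increasing concentrations, then [3H]-thymidine added for 16 h and incorporation measured. Curve-fit IC50, mean ± SEM, n = 3.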
For orientation: Dividing cells build labelled thymidine or BrdU into new DNA.

Test [2] has as its target Vasopressin V2 receptor (Homo sapiens) (UniProt P30518). The test can be described thus: Antagonist activity at V2R expressed in U2OS cells coexpressing beta arrestin2-GFP assessed as inhibition of D-arginine vasopressin-induced intracellular beta arrestin2-GFP aggregate formation at 5 uM preincubated for 1 hr before agonist treatment measured after 6 hrs of agonist treatment by confocal microscopy. It is filed as functional, cell-based.

The test system of the next test is Mus musculus. The test can be described thus: Inhibition of hair regrowth in eight week old C57BL/6 mouse at 0.5 mM topically administered daily on shaved and Nair depilated surface for 2 weeks. It is filed as functional, organism-based. In short, it runs like this:
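Female C57BL/6 mice aged eight weeks, in telogen, with dorsal skin shaved and then depilated with Nair for 2 min and rinsed. Compound at 0.5 mM in 95% acetone/5% DMSO, 30 µl applied topically to the depilated area daily for two weeks. Vehicle-treated controls. Brief 3% isoflurane anaesthesia during procedures.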

A further test concerns the target Protein smoothened (Mus musculus, UniProt P56726). The test can be described thus: Antagonist activity at Smo in mouse Shh-Light 2 cells assessed as inhibition of Shh-induced Gli1-reporter activity after 2 days by dual-luciferase reporter gene method. It is filed as functional, cell-based, Shh Light II. In short, it runs like this: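 Shh-LIGHT2 cells (clonal NIH3T3 line with stably integrated Gli-dependent firefly luciferase and constitutive Renilla luciferase) stimulated with purified Sonic Hedgehog at 50 ng/mL, with compound at increasing concentrations. Dual-luciferase read-out. Mean ± SEM.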

SMILES strings stand for the structures. Activity calls are given as the source filed them. The calls are words filed in the database; no cut-off is given here.

Chain of Vasopressin V2 receptor (Homo sapiens) (P30518 whole entry): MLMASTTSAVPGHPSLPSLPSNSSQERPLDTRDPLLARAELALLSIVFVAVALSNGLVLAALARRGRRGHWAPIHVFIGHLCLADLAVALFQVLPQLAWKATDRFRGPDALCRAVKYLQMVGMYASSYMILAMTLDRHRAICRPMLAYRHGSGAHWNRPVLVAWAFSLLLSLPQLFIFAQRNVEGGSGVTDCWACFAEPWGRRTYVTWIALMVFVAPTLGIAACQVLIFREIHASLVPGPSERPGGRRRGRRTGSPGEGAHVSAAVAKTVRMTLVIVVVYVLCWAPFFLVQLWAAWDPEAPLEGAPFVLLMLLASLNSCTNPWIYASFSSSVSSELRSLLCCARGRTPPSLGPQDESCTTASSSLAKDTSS
Chain of Protein smoothened (P56726 whole entry): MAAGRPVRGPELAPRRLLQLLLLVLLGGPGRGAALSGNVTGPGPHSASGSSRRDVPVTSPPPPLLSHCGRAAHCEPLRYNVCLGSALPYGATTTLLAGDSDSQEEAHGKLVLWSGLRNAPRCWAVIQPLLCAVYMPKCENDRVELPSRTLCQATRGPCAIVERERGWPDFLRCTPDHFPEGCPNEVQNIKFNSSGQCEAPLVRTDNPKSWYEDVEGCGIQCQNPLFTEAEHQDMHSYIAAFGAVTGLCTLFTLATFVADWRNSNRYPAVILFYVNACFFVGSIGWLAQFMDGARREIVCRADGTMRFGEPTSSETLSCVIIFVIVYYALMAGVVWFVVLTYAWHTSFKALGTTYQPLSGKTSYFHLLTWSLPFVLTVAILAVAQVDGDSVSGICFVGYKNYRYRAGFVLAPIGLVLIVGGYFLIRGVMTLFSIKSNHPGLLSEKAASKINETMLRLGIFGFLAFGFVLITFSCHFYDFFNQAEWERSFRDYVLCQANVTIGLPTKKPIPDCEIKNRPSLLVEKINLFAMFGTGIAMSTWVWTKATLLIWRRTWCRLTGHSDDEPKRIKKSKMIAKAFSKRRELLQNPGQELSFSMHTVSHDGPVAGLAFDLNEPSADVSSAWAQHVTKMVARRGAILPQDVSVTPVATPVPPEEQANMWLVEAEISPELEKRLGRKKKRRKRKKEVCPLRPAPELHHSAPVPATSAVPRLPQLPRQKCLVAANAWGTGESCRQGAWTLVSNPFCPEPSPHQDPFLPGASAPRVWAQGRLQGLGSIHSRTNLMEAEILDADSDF

A word on the IC50: it is the concentration at which inhibition is half-maximal. Take `CC1=C2C[C@H]3[C@@H](CC=C4C[C@@H](O)CC[C@@]43C)[C@@H]2CC[C@]12O[C@@H]1C[C@H](C)CN[C@H]1[C@H]2C` [CYCLOPAMINE]: in the test on U2OS, the inhibition entry was “Active”. The IC50 in test [1] worked out at 414 nM. The inhibition entry in test [2] was “inactive”.

For the compound `CCN(C)Cc1ccc(N2CCC(NC(=O)c3cccc(-c4cccnc4)c3)CC2)nc1`, the inhibition result in the test on U2OS was “Active”.

With `CS(=O)(=O)c1ccc(C(=O)Nc2ccc(Cl)c(-c3ccccn3)c2)c(Cl)c1` [VISMODEGIB], in test [1], the IC50 is 16.4 nM.

Regarding `O=C(NC1CCN(Cc2ccc(N3CCC(NC(=O)c4cccc(-c5cccnc5)c4)CC3)nc2)CC1)c1cccc(-c2cccnc2)c1`, the inhibition result in the test on Mus musculus is “Active”. Besides, the results for the IC50 (in test [1]; on Protein smoothened) were 16.6 nM and 2.6 nM, respectively. The inhibition entry in test [2] was “inactive”.
